Source: ChEMBL document CHEMBL1649142, “Relationship between susceptibility to daptomycin in vitro and activity in vivo in a rabbit model of aortic valve endocarditis” (Antimicrob Agents Chemother, 2009)
In brackets after ≈: the same amount, converted by molar mass.

Tests used:
[1] = Cmax in New Zealand rabbit at 18 mg/kg/day, iv […] measured after 15 mins […] by HPLC; format: ADME, organism-based, Oryctolagus cuniculus; parameters: dose 18 mg/kg/day, route intravenous; settings: in vivo
Outline: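 A single IV bolus (1 to 2 min, marginal ear vein) was given to healthy New Zealand White rabbits, three per group. Plasma was drawn from 0.25 to 6 h and assayed by validated HPLC. The reported value is the mean plasma concentration 15 min after the end of infusion, not a multi-day steady-state peak.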

[2] = Half life in New Zealand rabbit at 12 mg/kg/day, iv […] by HPLC; format: ADME, organism-based, Oryctolagus cuniculus; parameters: route intravenous; settings: in vivo
Outline: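 Uninfected New Zealand White rabbits (n = 3 per group) were dosed once by IV bolus. Plasma was collected at 0.25, 0.5, 1, 2, 4 and 6 h and measured by validated HPLC. Half-life was obtained by noncompartmental analysis, with kel taken from the slope of the terminal log concentration-time curve.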

[3] = AUC in New Zealand rabbit at 12 mg/kg/day, iv for 4 days by HPLC; format: ADME, organism-based, Oryctolagus cuniculus; parameters: route intravenous; settings: plasma
[4] = AUC in New Zealand rabbit at 18 mg/kg/day, iv for 4 days by HPLC; format: ADME, organism-based, Oryctolagus cuniculus; parameters: route intravenous; settings: plasma
[5] = AUC in human at 6 mg/kg, iv by HPLC; format: ADME, organism-based; parameters: dose 6 mg/kg, route intravenous; settings: plasma
[6] = AUC in human at 10 mg/kg, iv by HPLC; format: ADME, organism-based; parameters: dose 10 mg/kg, route intravenous; settings: plasma
Staphylococcus aureus [7] = experiment: Antimicrobial activity against rifampin-susceptible Staphylococcus aureus A by Etest
Staphylococcus aureus [8] = experiment: Antimicrobial activity against rifampin-susceptible Staphylococcus aureus A by broth dilution method
Staphylococcus aureus [9] = experiment: Antimicrobial activity against rifampin-resistant Staphylococcus aureus B; format: functional
Staphylococcus aureus [10] = experiment: Antimicrobial activity against Staphylococcus aureus A0.5/B2.0 infected in New Zealand rabbit dual-infection aortic valve endocarditis model assessed as bacterial count in endocardial vegetation at 12 mg/kg/day, iv for 4 days (reference value: 7.8+/-0.4 log10 CFU/g); format: functional, Aorta
Staphylococcus aureus [11] = experiment: Antimicrobial activity against Staphylococcus aureus A0.5/B2.0 infected in New Zealand rabbit dual-infection aortic valve endocarditis model assessed as bacterial count in spleen at 12 mg/kg/day, iv for 4 days (reference value: 6.0+/-0.3 log10 CFU/g); format: functional
Staphylococcus aureus [12] = experiment: Antimicrobial activity against Staphylococcus aureus A0.5/B2.0 infected in New Zealand rabbit dual-infection aortic valve endocarditis model assessed as bacterial count in kidney at 12 mg/kg/day, iv for 4 days (reference value: 6.3+/-1.0 log10 CFU/g); format: functional
Staphylococcus aureus [13] = experiment: Antimicrobial activity against Staphylococcus aureus A0.5/B2.0 infected in New Zealand rabbit dual-infection aortic valve endocarditis model assessed as bacterial count of strain A0.5 in endocardial vegetation at 12 mg/kg/day, iv for 4 days (reference value: 280 log10 CFU); format: functional, Aorta
Staphylococcus aureus [14] = experiment: Antimicrobial activity against Staphylococcus aureus A0.5/B2.0 infected in New Zealand rabbit dual-infection aortic valve endocarditis model assessed as bacterial count of strain A0.5 in spleen at 12 mg/kg/day, iv for 4 days (reference value: 333 log10 CFU); format: functional
Staphylococcus aureus [15] = experiment: Antimicrobial activity against Staphylococcus aureus A0.5/B2.0 infected in New Zealand rabbit dual-infection aortic valve endocarditis model assessed as bacterial count of strain B2.0 in endocardial vegetation at 12 mg/kg/day, iv for 4 days (reference value: 320 log10 CFU); format: functional, Aorta
Staphylococcus aureus [16] = experiment: Antimicrobial activity against Staphylococcus aureus A0.5/B2.0 infected in New Zealand rabbit dual-infection aortic valve endocarditis model assessed as bacterial count of strain B2.0 in spleen at 12 mg/kg/day, iv for 4 days (reference value: 627 log10 CFU); format: functional
Staphylococcus aureus [17] = experiment: Antimicrobial activity against Staphylococcus aureus A0.5 infected in New Zealand rabbit aortic valve endocarditis model assessed as bacterial count in endocardial vegetation at 12 mg/kg/day, iv for 4 days (reference value: 6.9+/-0.7 log10 CFU/g); format: functional
Staphylococcus aureus [18] = experiment: Antimicrobial activity against Staphylococcus aureus A0.5 infected in New Zealand rabbit aortic valve endocarditis model assessed as bacterial count in endocardial vegetation at 18 mg/kg/day, iv for 4 days (reference value: 6.9+/-0.7 log10 CFU/g); format: functional
Staphylococcus aureus [19] = experiment: Antimicrobial activity against Staphylococcus aureus A0.5 infected in New Zealand rabbit aortic valve endocarditis model assessed as bacterial count in spleen at 12 mg/kg/day, iv for 4 days (reference value: 6.1+/-0.2 log10 CFU/g); format: functional
Staphylococcus aureus [20] = experiment: Antimicrobial activity against Staphylococcus aureus A0.5 infected in New Zealand rabbit aortic valve endocarditis model assessed as bacterial count in spleen at 18 mg/kg/day, iv for 4 days (reference value: 6.1+/-0.2 log10 CFU/g); format: functional
Staphylococcus aureus [21] = experiment: Antimicrobial activity against Staphylococcus aureus A0.5 infected in New Zealand rabbit aortic valve endocarditis model assessed as bacterial count in spleen at 12 mg/kg/day, iv for 4 days (reference value: 5.7+/-0.7 log10 CFU/g); format: functional
Staphylococcus aureus [22] = experiment: Antimicrobial activity against Staphylococcus aureus A0.5 infected in New Zealand rabbit aortic valve endocarditis model assessed as bacterial count in spleen at 18 mg/kg/day, iv for 4 days (reference value: 5.7+/-0.7 log10 CFU/g); format: functional
Staphylococcus aureus [23] = experiment: Antimicrobial activity against Staphylococcus aureus B2.0 infected in New Zealand rabbit aortic valve endocarditis model assessed as bacterial count in endocardial vegetation at 12 mg/kg/day, iv for 4 days (reference value: 7.3+/-1.0 log10 CFU/g); format: functional, Aorta
Staphylococcus aureus [24] = experiment: Antimicrobial activity against Staphylococcus aureus B2.0 infected in New Zealand rabbit aortic valve endocarditis model assessed as bacterial count in endocardial vegetation at 18 mg/kg/day, iv for 4 days (reference value: 7.3+/-1.0 log10 CFU/g); format: functional, Aorta
Staphylococcus aureus [25] = experiment: Antimicrobial activity against Staphylococcus aureus B2.0 infected in New Zealand rabbit aortic valve endocarditis model assessed as bacterial count in spleen at 12 mg/kg/day, iv for 4 days (reference value: 5.4+/-0.2 log10 CFU/g); format: functional
Staphylococcus aureus [26] = experiment: Antimicrobial activity against Staphylococcus aureus B2.0 infected in New Zealand rabbit aortic valve endocarditis model assessed as bacterial count in spleen at 18 mg/kg/day, iv for 4 days (reference value: 5.4+/-0.2 log10 CFU/g); format: functional
Staphylococcus aureus [27] = experiment: Antimicrobial activity against Staphylococcus aureus B2.0 infected in New Zealand rabbit aortic valve endocarditis model assessed as bacterial count in kidney at 12 mg/kg/day, iv for 4 days (reference value: 5.1+/-0.6 log10 CFU/g); format: functional
Staphylococcus aureus [28] = experiment: Antimicrobial activity against Staphylococcus aureus B2.0 infected in New Zealand rabbit aortic valve endocarditis model assessed as bacterial count in kidney at 18 mg/kg/day, iv for 4 days (reference value: 5.1+/-0.6 log10 CFU/g); format: functional

CCCCCCCCCC(=O)N[C@@H](Cc1c[nH]c2ccccc12)C(=O)N[C@H](CC(N)=O)C(=O)N[C@@H](CC(=O)O)C(=O)N[C@@H]1C(=O)NCC(=O)N[C@@H](CCCN)C(=O)N[C@@H](CC(=O)O)C(=O)N[C@H](C)C(=O)N[C@@H](CC(=O)O)C(=O)NCC(=O)N[C@H](CO)C(=O)N[C@@H]([C@H](C)CC(=O)O)C(=O)N[C@@H](CC(=O)c2ccccc2N)C(=O)O[C@@H]1C
Cmax [1]: 149 µg/mL
half-life [2]: 5 h
AUC at 96 h [3]: 719 µg·h/mL
AUC at 96 h [4]: 965 µg·h/mL
AUC [5]: 632 µg·h/mL
AUC [6]: 1040 µg·h/mL
MIC (Staphylococcus aureus [7]): 0.5 µg/mL (≈ 0.309 µM)
MIC (Staphylococcus aureus [8]): 0.5 µg/mL (≈ 0.309 µM)
MIC (Staphylococcus aureus [9]): 2 µg/mL (≈ 1.23 µM)
log10CFU/g (Staphylococcus aureus [10]): 5.3
log10CFU/g (Staphylococcus aureus [11]): 2.3
log10CFU/g (Staphylococcus aureus [12]): 1.7
log10CFU/g (Staphylococcus aureus [13]): 2.3
log10CFU/g (Staphylococcus aureus [14]): 1
log10CFU/g (Staphylococcus aureus [15]): 1.7
log10CFU/g (Staphylococcus aureus [16]): 0
log10CFU/g (Staphylococcus aureus [17]): 0
log10CFU/g (Staphylococcus aureus [18]): 0
log10CFU/g (Staphylococcus aureus [19]): 0
log10CFU/g (Staphylococcus aureus [20]): 0
log10CFU/g (Staphylococcus aureus [21]): 0
log10CFU/g (Staphylococcus aureus [22]): 0
log10CFU/g (Staphylococcus aureus [23]): 6.3
log10CFU/g (Staphylococcus aureus [24]): 4.4
log10CFU/g (Staphylococcus aureus [25]): 3.2
log10CFU/g (Staphylococcus aureus [26]): 2.3
log10CFU/g (Staphylococcus aureus [27]): 2.1
log10CFU/g (Staphylococcus aureus [28]): 2.5
